Measured values: ChEMBL document CHEMBL1125639, “Synthesis and resolution of (+-)-7-chloro-8-hydroxy-1-(3'-iodophenyl)-3-methyl-2,3,4,5-tetrahydro- 1H-3- benzazepine (TISCH): a high affinity and selective iodinated ligand for CNS D1 dopamine receptor” (J Med Chem, 1991)
“And” between values parts separate entries of the source, which are not always exact repeats. Identical values can stand only once.

How the values were obtained:
Rattus norvegicus [1] = test: Biodistribution of compound in rats liver after an intravenous injection was measured at 1 hr; format: ADME, organism-based; settings: in vivo
Procedure, shortened: (§1)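 Male Sprague-Dawley rats (225-300 g), free access to food and water. Under ether anesthesia, given 0.2 mL saline containing 125I-labelled ligand (2-5 μCi, ~2200 Ci/mmol) into the femoral vein. Killed by cardiac excision at set times. Organs removed, weighed and gamma-counted. % dose/organ is taken against diluted injectate aliquots, with blood and muscle assumed to be 7% and 40% of body weight. Mean of 3 rats ± std dev.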

Rattus norvegicus [2] = test: Biodistribution of compound in rats brain after an intravenous injection was measured at 24 hr; format: ADME, organism-based; settings: in vivo
Procedure, shortened: (§2)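 Rats (male Sprague-Dawley, 225-300 g) given the 125I ligand (2-5 μCi, ~2200 Ci/mmol) in 0.2 mL saline via the femoral vein under ether anesthesia, then killed at set times. Whole brain removed, weighed and gamma-counted. % dose/organ is taken against diluted injectate aliquots. Mean of 3 rats ± std dev.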

Rattus norvegicus [3] = test: Regional brain distribution of compound in rats cerebellum after an intravenous injection was measured at 2 min; format: ADME, organism-based; settings: in vivo
Procedure, shortened: (§3)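 After femoral-vein injection of [125I]-labeled ligand (2-5 μCi, ~2200 Ci/mmol, 0.2 mL saline, ether anesthesia) into male Sprague-Dawley rats (225-300 g), brains were dissected into cortex, striatum and cerebellum, weighed and gamma-counted. % dose/gram calculated against diluted initial dose; regional ratio = % dose/gram of region divided by that of cerebellum.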

Rattus norvegicus [4] = test: Biodistribution of compound in rats muscle after an intravenous injection was measured at 4 hr; format: ADME, organism-based, Muscle tissue; settings: in vivo; procedure, shortened: as §1
Rattus norvegicus [5] = test: Ratio of regional brain distribution in striatum to that of cerebellum at 4 hr after intravenous injection; format: ADME, organism-based; settings: in vivo; procedure, shortened: as §3
Rattus norvegicus [6] = test: Biodistribution of compound in rats spleen after an intravenous injection was measured at 24 hr; format: ADME, organism-based; settings: in vivo; procedure, shortened: as §1
Rattus norvegicus [7] = test: Regional brain distribution of compound in rats striatum after an intravenous injection was measured at 1 hr; format: ADME, organism-based; settings: in vivo; procedure, shortened: as §3
Rattus norvegicus [8] = test: Biodistribution of compound in rats muscle after an intravenous injection was measured at 1 hr; format: ADME, organism-based, Muscle tissue; settings: in vivo; procedure, shortened: as §1
Rattus norvegicus [9] = test: Biodistribution of compound in rats thyroid after an intravenous injection was measured at 24 hr; format: ADME, organism-based, Thyroid gland; settings: in vivo
Procedure, shortened: (§4)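 Male Sprague-Dawley rats (225-300 g), free access to food and water; under ether anesthesia, 0.2 mL saline containing [125I]-labeled ligand (2-5 μCi, ~2200 Ci/mmol) injected into femoral vein; killed by cardiac excision under ether at set times. […] removed, weighed, gamma-counted; % dose/organ from comparison with diluted aliquots of injectate; mean of 3 rats ± std dev.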

Rattus norvegicus [10] = test: Biodistribution of compound in rats brain after an intravenous injection was measured at 4 hr; format: ADME, organism-based; settings: in vivo; procedure, shortened: as §2
Rattus norvegicus [11] = test: Regional brain distribution of compound in rats cerebellum after an intravenous injection was measured at 4 hr; format: ADME, organism-based; settings: in vivo; procedure, shortened: as §3
Rattus norvegicus [12] = test: Biodistribution of compound in rats thyroid after an intravenous injection was measured at 2 min; format: ADME, organism-based, Thyroid gland; settings: in vivo; procedure, shortened: as §4
Rattus norvegicus [13] = test: Biodistribution of compound in rats blood after an intravenous injection was measured at 1 hr; format: ADME, organism-based; settings: in vivo; procedure, shortened: as §1
Rattus norvegicus [14] = test: Biodistribution of compound in rats blood after an intravenous injection was measured at 4 hr; format: ADME, organism-based; settings: in vivo; procedure, shortened: as §1
Rattus norvegicus [15] = test: Biodistribution of compound in rats thyroid after an intravenous injection was measured at 4 hr; format: ADME, organism-based, Thyroid gland; settings: in vivo; procedure, shortened: as §4
Rattus norvegicus [16] = test: Biodistribution of compound in rats skin after an intravenous injection was measured at 1 hr; format: ADME, organism-based, Zone of skin; settings: in vivo; procedure, shortened: as §1
Rattus norvegicus [17] = test: Biodistribution of compound in rats heart after an intravenous injection was measured at 1 hr; format: ADME, organism-based; settings: in vivo; procedure, shortened: as §1
Rattus norvegicus [18] = test: Biodistribution of compound in rats muscle after an intravenous injection was measured at 30 min; format: ADME, organism-based, Muscle tissue; settings: in vivo, 0.5 h; procedure, shortened: as §1
Rattus norvegicus [19] = test: Biodistribution of compound in rats lung after an intravenous injection was measured at 4 hr; format: ADME, organism-based; settings: in vivo; procedure, shortened: as §1
Rattus norvegicus [20] = test: Biodistribution of compound in rats kidney after an intravenous injection was measured at 1 hr; format: ADME, organism-based; settings: in vivo; procedure, shortened: as §1
Rattus norvegicus [21] = test: Regional brain distribution of compound in rats cerebellum after an intravenous injection was measured at 30 min; format: ADME, organism-based; settings: in vivo, 0.5 h; procedure, shortened: as §3
Rattus norvegicus [22] = test: Biodistribution of compound in rats brain after an intravenous injection was measured at 30 min; format: ADME, organism-based; settings: in vivo, 0.5 h; procedure, shortened: as §2
[23] = Ratio of regional brain distribution in striatum to that of cerebellum at 2 min after intravenous injection; format: functional; procedure, shortened: as §3
Rattus norvegicus [24] = test: Biodistribution of compound in rats blood after an intravenous injection was measured at 30 min; format: ADME, organism-based; settings: in vivo, 0.5 h; procedure, shortened: as §1
Rattus norvegicus [25] = test: Biodistribution of compound in rats muscle after an intravenous injection was measured at 24 hr; format: ADME, organism-based, Muscle tissue; settings: in vivo; procedure, shortened: as §1
Rattus norvegicus [26] = test: Biodistribution of compound in rats kidney after an intravenous injection was measured at 2 min; format: ADME, organism-based; settings: in vivo; procedure, shortened: as §1
Rattus norvegicus [27] = test: Biodistribution of compound in rats heart after an intravenous injection was measured at 30 min; format: ADME, organism-based; settings: in vivo, 0.5 h; procedure, shortened: as §1
Rattus norvegicus [28] = test: Biodistribution of compound in rats thyroid after an intravenous injection was measured at 30 min; format: ADME, organism-based, Thyroid gland; settings: in vivo, 0.5 h; procedure, shortened: as §4
Rattus norvegicus [29] = test: Biodistribution of compound in rats liver after an intravenous injection was measured at 4 hr; format: ADME, organism-based; settings: in vivo; procedure, shortened: as §1

With `CN1CCc2cc(Cl)c(O)cc2[C@@H](c2cccc(I)c2)C1` the Biodistribution (Rattus norvegicus [1]) was 9.814, the Biodistribution (Rattus norvegicus [2]) was 0.001 and the Biodistribution (Rattus norvegicus [3]) was 1.03. It also gave a Biodistribution (Rattus norvegicus [4]) of 1.17, a Biodistribution (Rattus norvegicus [5]) of 56.5 and a Biodistribution (Rattus norvegicus [6]) of 0.001. The Biodistribution (Rattus norvegicus [7]) was 1.455, the Biodistribution (Rattus norvegicus [8]) was 8.59 and the Biodistribution (Rattus norvegicus [9]) was 0.268. The Biodistribution (Rattus norvegicus [10]) was 0.102, the Biodistribution (Rattus norvegicus [11]) was 0.011 and the Biodistribution (Rattus norvegicus [12]) was 0.121. The Biodistribution (Rattus norvegicus [13]) was 0.847, the Biodistribution (Rattus norvegicus [14]) was 0.254 and the Biodistribution (Rattus norvegicus [15]) was 0.118. The Biodistribution (Rattus norvegicus [16]) was 7.42, the Biodistribution (Rattus norvegicus [17]) was 0.088 and the Biodistribution (Rattus norvegicus [18]) was 9.3. It also gave a Biodistribution (Rattus norvegicus [19]) of 0.122, a Biodistribution (Rattus norvegicus [20]) of 0.883 and a Biodistribution (Rattus norvegicus [21]) of 0.248. It also gave a Biodistribution (Rattus norvegicus [22]) of 0.798, a Ratio [23] of 1.28 and a Biodistribution (Rattus norvegicus [24]) of 0.773. For the same compound, the Biodistribution (Rattus norvegicus [25]) was 0.201, the Biodistribution (Rattus norvegicus [26]) was 4.92 and the Biodistribution (Rattus norvegicus [27]) was 0.137. For the same compound, the Biodistribution (Rattus norvegicus [28]) was 0.042 and 0.042% and the Biodistribution (Rattus norvegicus [29]) was 7.638.
